Experimental data taken from paper PMC3466776 (Biochemistry, 2012).

Experiments:
[1] = read-out: Kd for Ca^2+; cited from earlier work
CaMWT = CaMWT (Rattus norvegicus, UniProt P0DP29); test: Stopped-flow Ca^2+ dissociation kinetics of CaMWT; format: binding; conditions: for number of Ca^2+ ions released, phase 1, CaMWT / number of Ca^2+ ions released, phase 2, CaMWT: 0.03 relative amplitude = one Ca^2+ ion; for amplitude 1 (relative quin-2 fluorescence change), CaMWT: as koff1, CaMWT; for amplitude 1 (relative quin-2 fluorescence change), CaMWT / amplitude 2 (relative quin-2 fluorescence change), CaMWT: mean ± SD of 3-8 experiments; for amplitude 2 (relative quin-2 fluorescence change), CaMWT: as koff2, CaMWT
In short: (§1)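 Rat His-CaM (2 μM) with 20 μM CaCl2, alone or with 2 μM synthetic AC1 or AC8 CaMBD peptide, is mixed 1:1 with 150 μM quin-2. These are pre-mix concentrations. Buffer is 20 mM MOPS pH 7.4, 100 mM KCl, 1 mM MgCl2, at 22 °C. Quin-2 fluorescence is read with excitation at 334 nm and a 405 nm cutoff filter. Five to eight runs are averaged and fit single- or double-exponentially. A relative amplitude of 0.03 equals one Ca2+. Values are mean ± SD of ≥3 averages.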

CaM12 = CaM12 (Rattus norvegicus, UniProt P0DP29, D21A/D57A); test: Stopped-flow Ca^2+ dissociation kinetics of CaM12; format: binding; conditions: for amplitude 1 (relative quin-2 fluorescence change), CaM12: as koff1, CaM12, 22 °C; for amplitude 1 (relative quin-2 fluorescence change), CaM12 / amplitude 2 (relative quin-2 fluorescence change), CaM12: mean ± SD of 3-8 experiments; for amplitude 2 (relative quin-2 fluorescence change), CaM12: as koff2, CaM12, 22 °C
In short: as §1

CaM34 = CaM34 (Rattus norvegicus, UniProt P0DP29, D130A/D94A); test: Stopped-flow Ca^2+ dissociation kinetics of CaM34; format: binding; conditions: mean ± SD of 3-8 experiments; for amplitude 2 (relative quin-2 fluorescence change), CaM34: as koff2, CaM34, 22 °C
In short: as §1

[2] = CaM12 with peptide, single-exponential fit, 22 °C, n = 3

Molecule | Kd [1] | number of Ca^2+ ions released, phase 1, CaMWT (CaMWT; 22 °C) | number of Ca^2+ ions released, phase 2, CaMWT (CaMWT; 22 °C) | total Ca^2+ released in measurable phases, CaMWT (CaMWT; CaMWT with peptide, 22 °C) | amplitude 1 (relative quin-2 fluorescence change), CaMWT (CaMWT; 22 °C) | amplitude 2 (relative quin-2 fluorescence change), CaMWT (CaMWT; 22 °C) | amplitude 1 (relative quin-2 fluorescence change), CaM12 (CaM12) | amplitude 2 (relative quin-2 fluorescence change), CaM12 (CaM12) | amplitude 2 (relative quin-2 fluorescence change), CaM34 (CaM34) | total relative amplitude, CaMWT (CaMWT; CaMWT with peptide, 22 °C) | reduction of Ca^2+ dissociation speed, C-lobe (CaMWT; if slower release from both lobes, C-lobe) | reduction of Ca^2+ dissociation speed, N-lobe (CaMWT; if slower release from both lobes, N-lobe) | amplitude, single-exponential fit, CaM12 (CaM12; [2]) | rate constant, single-exponential fit, CaM12 (CaM12; [2]) | amplitude 1 (relative quin-2 fluorescence change), CaM34 (CaM34; as koff1, CaM34, 22 °C)
COc1cc(N(CC(=O)O)CC(=O)O)c2nc(COc3cc(C)ccc3N(CC(=O)O)CC(=O)O)ccc2c1 [quin-2] | ~60 nM | – | – | – | – | – | – | – | – | – | – | – | – | – | –
GSRPQRLLWQTAVRHITEQRFIHGH [AC8-Nt] | – | 1 | 1 | 2 mol | 0.029 ± 0.008 | 0.027 ± 0.007 | 0.017 ± 0.002 | 0.022 ± 0.06 | 0.027 ± 0.004 | – | – | – | – | – | –
IKPAKRMKFKTVCYLLVQLMHCRKMFKA [AC1-C1b] | – | 2 | 1 | 3 mol | 0.053 ± 0.001 | 0.024 ± 0.006 | 0.022 ± 0.010 | 0.012 ± 0.003 | 0.032 ± 0.007 | – | – | – | – | – | –
YSLAAVVLGLVQSLNRQRQKQLLNE [AC8-C2b] | – | 2 | 2 | four | 0.054 ± 0.006 | 0.053 ± 0.010 | 0.043 ± 0.007 | 0.021 ± 0.001 | – | ~0.12 | 5 fold | > 60 fold | 0.054 ± 0.004 | 7.0 ± 1.3 s^–1 | 0.049 ± 0.006
